Screening results: PubChem BioAssay, several laboratories
DTT redox prof = compounds producing H2O2 with reducing agent – biochemical, NIH compound library profiling, artefact control for MLSCN library redox annotation, primary screen; DTT-dependent redox cycling H2O2, phenol red/HRP absorbance; 100% = 100 µM peroxide control, 0% = buffer; activation, % at 10 µM; 200,000 compounds, 0.03% hits; AID 878, 2007;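 active means activation of at least 50% relative to the plate's high and low controls in the primary single-dose screen; inactive means activation below 50%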;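 further: compound incubated with DTT at 0.8 mM final as the reducing agent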
PMI act satM6P = human PMI activators, high substrate, primary screen, biochemical, fluorescence intensity, near-saturating mannose 6-phosphate; activation factor at 20 µM; 190,000 compounds, 0.34% hits; Mannose-6-phosphate isomerase (Homo sapiens), P34949; coupled PMI enzyme assay, resazurin fluorescence, 20 min; stronger effect = higher value; 1 = untreated enzyme, 0 = substrate-free blank;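 active means activation factor of 2 or more at 20 µM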
Target sequence (P34949 whole entry, looked up): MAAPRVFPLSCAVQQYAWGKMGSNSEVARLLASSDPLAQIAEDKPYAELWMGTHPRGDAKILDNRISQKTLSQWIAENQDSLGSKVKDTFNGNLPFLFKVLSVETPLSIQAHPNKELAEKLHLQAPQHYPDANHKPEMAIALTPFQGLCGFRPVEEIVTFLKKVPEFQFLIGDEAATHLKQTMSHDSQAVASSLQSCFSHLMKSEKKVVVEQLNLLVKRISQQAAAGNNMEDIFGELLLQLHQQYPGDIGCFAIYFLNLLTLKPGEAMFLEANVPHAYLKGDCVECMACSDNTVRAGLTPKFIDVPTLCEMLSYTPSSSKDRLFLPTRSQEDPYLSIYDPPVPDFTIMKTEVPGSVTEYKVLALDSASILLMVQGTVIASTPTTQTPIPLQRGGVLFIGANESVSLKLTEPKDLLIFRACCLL
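Material: human phosphomannose isomerase with PGI, G6PDH, diaphorase coupling enzymes / Reagent: Man-6-P substrate 1.0 mM / Dosing: single compound dose of 20 µM, 1% DMSO final / Incubation: enzyme reaction with compound 20 min at room temperature / Signal: resorufin fluorescence (Ex 544/Em 590 nm) from resazurin via diaphorase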
Efa HMGR inh = inhibitors of E. faecalis class II HMGR, primary screen, biochemical, Enterococcus faecalis; inhibition, % at 10 µM; purified E. faecalis HMGR, NADPH absorbance 340 nm kinetic; 190,000 compounds, 0.41% hits; HMG-CoA reductase (Enterococcus faecalis, mvaE);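 active means inhibition above a set limit, the median over all tested compounds plus 3 SD, cut at about 9.5% in these data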;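 further: enzyme runs in reverse so mevalonate oxidation gives rising NADPH absorbance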
p47phox inh = p47phox/p22phox peptide binding inhibitors, primary screen, biochemical, uHTS, NADPH oxidase regulatory subunit | 220,000 compounds, 0.53% hits | Neutrophil cytosol factor 1 (Homo sapiens), P14598 | inhibition, % at 24.7 µM | fluorescence polarization, 2 h;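 active means inhibition above about 30%, limit read from the data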
PMI activator = activators of human PMI, primary screen, biochemical, fluorescence intensity, near-Km mannose 6-phosphate | activation factor at 20 µM | purified human PMI, coupled resazurin fluorescence, 20 min; stronger effect = higher value; 1 = vehicle control, 0 substrate-free wells | 190,000 compounds, 0.005% hits | AID 1214, 2008 | Mannose-6-phosphate isomerase (Homo sapiens), P34949;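 active means activation factor of 2 or more at 20 µM, relative to plate controls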
Diaph act CS = compounds boosting diaphorase resazurin reduction – biochemical, uHTS, resorufin fluorescence, counter-screen for diaphorase-coupled primary assays, primary screen | AID 1229, 2008 | 190,000 compounds, 0.005% hits | activation factor at 20 µM | Diaphorase/resazurin coupled assay, 16 min; stronger effect = higher value; 1 = vehicle wells, 0 = NADH-free wells;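 active means diaphorase activity raised at least twofold by the compound at 20 µM; inactive means activation factor below 2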
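Measured by – red resorufin fluorescence at 544/590 nm excitation/emission · Test system – Clostridium kluyveri diaphorase, purified enzyme · Incubation – reaction time 16 min, room temperature · Buffer or medium – 50 mM HEPES pH 7.4 with 4.542 mM MgCl2, 0.005% Tween 20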
Large screens that a line does not name were inactive. Shown are actives, neighbours in structure and some others; about 1.2% of the full set was active somewhere.

COc1ccc(-c2ccc(-c3nc4c(c(=O)[nH]c(=O)n4Cc4ccccc4)n3C)o2)c([N+](=O)[O-])c1	p47phox inh 55
Cc1ccc(N(C(=O)c2cccs2)C2C=CS(=O)(=O)C2)cc1 (stereo not given)	none
COc1cc(CC(=O)OCC(=O)Nc2ccc(Cl)c(S(=O)(=O)N(C)C)c2)cc(OC)c1OC	p47phox inh 34 (no result: DTT redox prof, PMI act satM6P, Efa HMGR inh, PMI activator, Diaph act CS)
CC(=O)Nc1ccc(S(=O)(=O)NCCc2ccccn2)cc1	none
CCCc1cc(=O)oc2cc(C)cc(O)c12	p47phox inh 147
Cc1nc(-c2c(C(F)(F)F)noc2-c2ccc(O)cc2O)cs1	none
Cn1c(C(O)C(O)c2ccccc2)nc2ccccc21 (stereo not given)	none
COC(=O)c1cc(C(=O)OC)cc(N2C(=O)CC(NNC(=O)c3ccc(C)cc3)C2=O)c1 (stereo not given)	p47phox inh 130
c1ccc(-c2nccc(-c3ccc4c(c3)OCO4)n2)cc1	none
COc1cc(CC(NC(C)=O)C(=O)NC2CCN(C(=O)C3CC3)CC2)cc(OC)c1 (stereo not given)	Efa HMGR inh 9.6
Cc1cc(NS(=O)(=O)c2ccc(Cl)cc2)nn1CC(=O)NCc1ccco1	p47phox inh 55
Cc1cc(C)c2c(c1)[C@@H]1C=CC[C@@H]1[C@H](c1ccc(S(=O)(=O)N3CCOCC3)cc1)N2	PMI act satM6P 2.2
Cc1nc2nc(-c3ccc(Cl)cc3)cn2nc1C	none
O=c1[nH]c(CSc2nc3ccccc3s2)nc2ccccc12	none (no result: DTT redox prof, PMI act satM6P, Efa HMGR inh, PMI activator, Diaph act CS)
Nn1c(SCC(=O)Nc2ccc3c(c2)OCO3)nnc1C1CC1	none
O=C(NCc1csc(-c2cccs2)n1)c1cccc(Cl)c1	none (no result: DTT redox prof, PMI act satM6P, Efa HMGR inh, PMI activator, Diaph act CS)
O=C(O)c1ccc(NS(=O)(=O)c2ccc3c(c2)C(=O)c2ccccc2C3=O)cc1	none
O=C(NN=C1CCCCCC1)c1ccc2c(c1)OCO2	none
COc1ccc(OC)c(NC(=O)c2ccc(CN3CCOCC3)cc2)c1	none
O=C(NNC(=O)C(O)(c1ccccc1)c1ccccc1)C1CC1	Efa HMGR inh 11
COc1ccc(CNC(=O)CS(=O)CC(=O)O)cc1OC (stereo not given)	none
COc1ccc(Cn2c(C)c(C)c(C#N)c2NC(=O)Nc2ccc(Cl)cc2)cc1	Efa HMGR inh 11
O=C(CN1c2ccccc2Sc2ccccc21)NNC(=O)Nc1cccc(Cl)c1	none (no result: DTT redox prof, PMI act satM6P, Efa HMGR inh, PMI activator, Diaph act CS)
COc1ccc(C(=O)NCCn2cc(SCC(=O)Nc3cc(C)on3)c3ccccc32)cc1OC	none
COc1cc(NC(=O)COC(=O)Cc2ccc(-c3ccccc3)cc2)cc(OC)c1	none
CCOC(=O)C1=C(c2ccccc2)NC(=O)NC1c1cc(Cl)c(O)c(OC)c1 (stereo not given)	none
O=c1c(/C=N/Nc2ccccc2)c(Sc2nnnn2-c2ccccc2)nc2ccccn12	PMI act satM6P 2
O=C(Nc1ccc(S(=O)(=O)Nc2ccccc2)cc1)C1COc2ccccc2O1 (stereo not given)	Efa HMGR inh 15
COc1cccc(-c2cn3nc(C)c(C)nc3n2)c1	PMI act satM6P 2.1
COc1ccccc1NC(=O)c1ccc(CN2CCOCC2)cc1	p47phox inh 66
COc1cccc(-n2nc3c(=O)n(Cc4ccccc4Cl)nc(C)c3c2C)c1	p47phox inh 84
CN(C)CC(=O)c1ccc(-c2ccccc2)cc1	p47phox inh 44
Cc1ccc(/C=N/Nc2ccc(Cl)nn2)cc1	none (no result: DTT redox prof, PMI act satM6P, Efa HMGR inh, PMI activator, Diaph act CS)
Cc1cc(-c2ccn[nH]2)c(C)s1	none
Cn1c(-c2cnn(-c3ccccc3)c2-n2cccc2)n[nH]c1=S	none
C=CCn1cnc2c(nnn2-c2ccc(Cl)cc2)c1=O	Efa HMGR inh 16
CCOC(=O)C1CCC(CNCc2ccccc2C)CC1 (stereo not given)	Efa HMGR inh 9.8
CC(C)N1C(=O)CCC1C(=O)NCc1cccs1 (stereo not given)	none
O=C(C1CC1)N1CCCC(c2ccc(Cl)cc2)=N1	Efa HMGR inh 10
CCCCCCCCCCCCCCCC[n+]1cccc2ccccc21	p47phox inh 101
CCC1CC(C)(C(=O)Nc2ccc(S(N)(=O)=O)cc2)OC1=O (stereo not given)	p47phox inh active
COc1ccc(OC)c(NC(=O)NNC(=O)CCCOc2ccc(Cl)cc2C)c1	Efa HMGR inh 16
COc1ccccc1-n1c(C)nc2cc(C(=O)O)ccc21	p47phox inh 39
COc1ccc(CC(NC(C)=O)C(=O)NC2CCN(c3c(Cc4ccccc4)c(C)nc4ncnn34)CC2)c(OC)c1 (stereo not given)	none (no result: PMI act satM6P, PMI activator, Diaph act CS)
Cc1nc(C/C(=N\N)c2ccc(O)cc2O)cs1	PMI act satM6P 2.3
COc1ccc(Nc2nnc(SCC(=O)/C=C3/N(C)c4ccccc4C3(C)C)s2)cc1	none (no result: DTT redox prof)
Cc1nc2cc(C(=O)O)ccc2n1-c1ccccc1	none
Cc1ccc(C)c(N(C(=O)Cn2nnc(-c3cccs3)n2)C(C(=O)NC2CCCC2)c2ccncc2)c1 (stereo not given)	none
COc1ccc(S(=O)(=O)Nc2ccc(NC(C)=O)cc2)cc1[N+](=O)[O-]	none
Cc1ccc(S(=O)(=O)N=Nc2c(O)[nH]c3ccccc23)cc1C	PMI act satM6P 2.2
CCNC(=S)N/N=C/c1sc(N2CCCCC2)nc1-c1cccs1	none
CC(=O)N(/N=C1\Sc2ccccc2C1=O)c1ccc(C)cc1C	none
O=C(O)c1cccc(NS(=O)(=O)c2ccc(Cl)c(C(=O)O)c2)c1	none
Cc1ccc(C)c(OCCCC(C)(C)C(=O)O)c1	Efa HMGR inh 9.6
CCOC(=O)C(=O)NNc1ccc(C)cc1	PMI act satM6P 2
O=[N+]([O-])CC(=Nc1ccc(F)cc1)N/N=C\c1oc(O)c2ccccc12	none (no result: DTT redox prof, PMI act satM6P, Efa HMGR inh, PMI activator, Diaph act CS)
O=C(NCCOc1ccccc1Cl)C(=O)c1c[nH]c2ccccc12	Efa HMGR inh 17
O=c1oc2c(O)c(O)cc3c(=O)oc4c(O)c(O)cc1c4c23	Efa HMGR inh 24
O=C(/C=C/Nc1ccc(Br)cc1F)c1ccco1	Efa HMGR inh 9.8
